In ChEMBL document CHEMBL4270546, “A novel Anti-Cancer Stem Cells compound optimized from the natural symplostatin 4 scaffold inhibits Wnt/β-catenin signaling pathway” (Eur J Med Chem, 2018):
Active and inactive are the calls of the source. The rule behind the calls is not given here.

Assays:
[1] = system: B16-F10; assay: Inhibition of CD133+ sub-population of mouse B16F10 cells assessed as CD133+ cells at 0.25 after 48 hrs by flow cytometry (reference value: 7.23%); type: functional; set-up: scale not given: the % may be the effect or the level left
[2] = system: A-375; assay: Induction of apoptosis in human A375 cells assessed as early apoptotic cells at 2 uM after 48 hrs by Annexin V-FITC/propidium iodide staining based flow cytometry (reference value: 1.13%); type: functional
[3] = system: A-375; assay: Antiproliferative activity against human A375 cells after 48 hrs by MTT assay; type: functional, cell-based; conditions: A-375, 48 h
[4] = system: A-375; assay: Inhibition of colony formation in human A375 cells at 0.125 to 0.25 uM after 7 days by crystal violet staining based assay; type: functional, cell-based
Procedure, shortened: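 Clonogenic long-term growth assay: A375 or B16F10 cells grown under continuous compound exposure for 7 days, then colonies quantified; mean ± sd, n = 3, two-way ANOVA.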

[5] = system: B16-F10; assay: Induction of apoptosis in mouse B16F10 cells assessed as late apoptotic cells at 2 uM after 48 hrs by Annexin V-FITC/propidium iodide staining based flow cytometry (reference value: 0.303%); type: functional
[6] = system: B16-F10; assay: Induction of apoptosis in mouse B16F10 cells assessed as early apoptotic cells at 2 uM after 48 hrs by Annexin V-FITC/propidium iodide staining based flow cytometry (reference value: 0.022%); type: functional
[7] = system: A549; assay: Antiproliferative activity against human A549 cells after 48 hrs by MTT assay; type: functional, cell-based; conditions: A549, 48 h
[8] = organism: Homo sapiens; assay: Inhibition of Wnt/beta-catenin signaling pathway in human A375 cells assessed as reduction in STAT3 phosphorylation after 48 hrs by Western blot analysis; type: cell-based
Procedure, shortened: (§1)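 A375 cells exposed to compound at several concentrations for 48 h; lysates immunoblotted for STAT3, p-STAT3, β-catenin and c-Myc.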

[9] = system: B16-F10; assay: Antimigratory activity against mouse B16F10 cells at 0.25 uM after 24 hrs by transwell migration assay; type: functional, cell-based
Procedure, shortened: (§2)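 Cells seeded in the upper chamber of a transwell and incubated with compound (0.25 μM) for 24 h. Cells migrated to the lower chamber were imaged and counted against an untreated control. Mean ± sd, n = 3, two-way ANOVA.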

[10] = system: 4T1; assay: Antiproliferative activity against mouse 4T1 cells after 48 hrs by MTT assay; type: functional, cell-based; conditions: 4T1, 48 h
[11] = system: B16-F10; assay: Induction of apoptosis in mouse B16F10 cells assessed as early apoptotic cells at 1 uM after 48 hrs by Annexin V-FITC/propidium iodide staining based flow cytometry (reference value: 0.022%); type: functional
[12] = system: A-375; assay: Induction of apoptosis in human A375 cells assessed as late apoptotic cells at 2 uM after 48 hrs by Annexin V-FITC/propidium iodide staining based flow cytometry (reference value: 2.7%); type: functional
[13] = system: B16-F10; assay: Induction of apoptosis in mouse B16F10 cells assessed as live cells at 2 uM after 48 hrs by Annexin V-FITC/propidium iodide staining based flow cytometry (reference value: 97.6%); type: functional
[14] = system: A-375; assay: Inhibition of ALDH+ subpopulation of human A375 cells assessed as ALDH+ cells at 0.5 after 48 hrs by flow cytometry (reference value: 25.7%); type: functional; set-up: scale not given: the % may be the effect or the level left
[15] = system: B16-F10; assay: Induction of apoptosis in mouse B16F10 cells assessed as necrotic cells at 1 uM after 48 hrs by Annexin V-FITC/propidium iodide staining based flow cytometry (reference value: 1.86%); type: functional
[16] = system: A-375; assay: Induction of apoptosis in human A375 cells assessed as upregulation of p53 expression after 48 hrs by Western blot analysis
[17] = system: A-375; assay: Inhibition of CD133+ sub-population of human A375 cells assessed as CD133+ cells at 0.25 after 48 hrs by flow cytometry (reference value: 4.54%); type: functional; set-up: scale not given: the % may be the effect or the level left
[18] = system: A-375; assay: Antimigratory activity against human A375 cells at 0.25 uM after 24 hrs by transwell migration assay; type: functional, cell-based; procedure, shortened: as §2
[19] = system: A-375; assay: Induction of apoptosis in human A375 cells assessed as necrotic cells at 1 uM after 48 hrs by Annexin V-FITC/propidium iodide staining based flow cytometry (reference value: 2.39%); type: functional
[20] = system: PANC-1; assay: Antiproliferative activity against human PANC1 cells after 48 hrs by MTT assay; type: functional, cell-based; conditions: PANC-1, 48 h
[21] = organism: Homo sapiens; assay: Inhibition of Wnt/beta-catenin signaling pathway in human A375 cells assessed as reduction in c-Myc protein expression after 48 hrs by Western blot analysis; type: cell-based; procedure, shortened: as §1
[22] = system: B16-F10; assay: Induction of apoptosis in mouse B16F10 cells assessed as live cells at 1 uM after 48 hrs by Annexin V-FITC/propidium iodide staining based flow cytometry (reference value: 97.6%); type: functional
[23] = system: B16-F10; assay: Induction of apoptosis in mouse B16F10 cells after 48 hrs by Annexin V-FITC/propidium iodide staining based flow cytometry; type: functional, cell-based
[24] = system: B16-F10; assay: Inhibition of ALDH+ subpopulation of mouse B16F10 cells assessed as ALDH+ cells at 0.5 after 48 hrs by flow cytometry (reference value: 26.7%); type: functional; set-up: scale not given: the % may be the effect or the level left
[25] = system: B16-F10; assay: Inhibition of CD133+ sub-population of mouse B16F10 cells assessed as CD133+ cells at 0.5 after 48 hrs by flow cytometry (reference value: 7.23%); type: functional; set-up: scale not given: the % may be the effect or the level left
[26] = system: B16-F10; assay: Induction of apoptosis in mouse B16F10 cells assessed as upregulation of activated caspase-3 protein expression at 0.5 to 4 uM after 48 hrs by Western blot analysis; type: functional, cell-based
Procedure, shortened: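 Cells treated with compound at different concentrations (0.5-4 μM) for 48 h. Lysates probed by Western blot for cleaved PARP, active caspase-3, Bax and p53.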

[27] = system: A-375; assay: Induction of apoptosis in human A375 cells assessed as early apoptotic cells at 1 uM after 48 hrs by Annexin V-FITC/propidium iodide staining based flow cytometry (reference value: 1.13%); type: functional
[28] = system: A-375; assay: Anti-invasive activity against human A375 cells at 0.25 uM after 24 hrs by matrigel invasion assay; type: functional, cell-based
Procedure, shortened: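 Cells seeded in the upper chamber of a transwell with a Matrigel-precoated filter, incubated with compound (0.25 μM) for 24 h. Invaded cells imaged and counted against an untreated control. Mean ± sd, n = 3, two-way ANOVA.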

[29] = system: A-375; assay: Induction of apoptosis in human A375 cells assessed as necrotic cells at 2 uM after 48 hrs by Annexin V-FITC/propidium iodide staining based flow cytometry (reference value: 2.39%); type: functional
[30] = organism: Homo sapiens; assay: Inhibition of Wnt/beta-catenin signaling pathway (unknown origin) expressed in human 293T cells assessed as inhibition of TCF/LEF activity up to 100 uM after 48 hrs by luciferase reporter gene assay; type: cell-based
Procedure, shortened: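 293T cells transfected with a TCF/LEF reporter plasmid were treated with compound at different concentrations for 48 h. Luciferase activity was measured and normalized to Renilla luciferase activity.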

[31] = system: MCF7; assay: Antiproliferative activity against human MCF7 cells after 48 hrs by MTT assay; type: functional, cell-based; conditions: MCF7, 48 h
[32] = system: A-375; assay: Inhibition of ALDH+ subpopulation of human A375 cells assessed as ALDH+ cells at 0.25 after 48 hrs by flow cytometry (reference value: 25.7%); type: functional; set-up: scale not given: the % may be the effect or the level left
[33] = system: B16-F10; assay: Induction of apoptosis in mouse B16F10 cells assessed as upregulation of p53 expression after 48 hrs by Western blot analysis
[34] = system: A-375; assay: Induction of apoptosis in human A375 cells assessed as live cells at 2 uM after 48 hrs by Annexin V-FITC/propidium iodide staining based flow cytometry (reference value: 93.6%); type: functional

SMILES: CC[C@H](C)[C@H](NC(=O)OCc1ccccc1)C(=O)N[C@@H](CC(C)C)C(=O)N[C@@H](CC(C)C)C(=O)N[C@@H](C)/C=C/C(=O)N1C(=O)C=C(OC)[C@@H]1C(C)C
- Activity [1]: 2.31%
- Activity [2]: 9.68%
- IC50 [3]: 801 nM
- inhibition [4]: Active
- Activity [5]: 32.9%
- Activity [6]: 31.8%
- IC50 [7]: 4660 nM
- inhibition [8]: Dose-dependent effect
- Activity [9]: Active
- IC50 [10]: 946 nM
- Activity [11]: 8.74%
- Activity [12]: 8.11%
- Activity [13]: 31.5%
- Activity [14]: 8.81%
- Activity [15]: 1.37%
- p53 upregulation [16]: Dose-dependent effect
- Activity [17]: 1.25%
- Activity [18]: Active
- Activity [19]: 4.16%
- IC50 [20]: 435 nM
- inhibition [21]: Dose-dependent effect
- Activity [22]: 85%
- Activity [23]: Dose-dependent effect
- Activity [24]: 11.8%
- Activity [25]: 1.7%
- Activity [26]: Active
- Activity [27]: 3.49%
- Activity [28]: Active
- Activity [29]: 2.87%
- inhibition [30]: Active
- IC50 [31]: 2540 nM
- Activity [32]: 13.3%
- p53 upregulation [33]: Dose-dependent effect
- Activity [34]: 79.3%
